Reference: ChEMBL document CHEMBL2434893, “Synthesis, DNA binding and anti-leukemic activity of an aminoacyl nucleolipid” (Bioorg Med Chem Lett, 2013)

Tests used:
Type in all cases: functional
NCI-H322M = assay: Cytotoxicity against human NCI-H322M cells assessed as cell growth at 10 uM after 48 hrs by SRB assay relative to control; details: read-out: Activity
Procedure, shortened: (§1)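 NCI Developmental Therapeutics Program 60-cell-line screen at a single dose of 10 μM. Cells incubated with compound for 48 h at 37 °C before viability determination.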

NCI-H23 = assay: Cytotoxicity against human NCI-H23 cells assessed as cell growth at 10 uM after 48 hrs by SRB assay relative to control; details: NCI-H23, 48 h, read-out: Activity; procedure, shortened: as §1
NCI-H226 = assay: Cytotoxicity against human NCI-H226 cells assessed as cell growth at 10 uM after 48 hrs by SRB assay relative to control; details: NCI-H226, 48 h, read-out: Activity; procedure, shortened: as §1
A549 = assay: Cytotoxicity against human A549 cells assessed as cell growth at 10 uM after 48 hrs by SRB assay relative to control; details: A549, 48 h, read-out: Activity; procedure, shortened: as §1
K562 = assay: Cytotoxicity against human K562 cells assessed as cell growth at 10 uM after 48 hrs by SRB assay relative to control; details: K562, 48 h, read-out: Activity; procedure, shortened: as §1
CAKI-1 = assay: Cytotoxicity against human Caki1 cells assessed as cell growth at 10 uM after 48 hrs by SRB assay relative to control; details: CAKI-1, 48 h, read-out: Activity; procedure, shortened: as §1
786-0 = assay: Cytotoxicity against human 786-0 cells assessed as cell growth at 10 uM after 48 hrs by SRB assay relative to control; details: 786-0, 48 h, read-out: Activity; procedure, shortened: as §1
OVCAR-8 = assay: Cytotoxicity against human OVCAR8 cells assessed as cell growth at 10 uM after 48 hrs by SRB assay relative to control; details: OVCAR-8, 48 h, read-out: Activity; procedure, shortened: as §1
SK-MEL-5 = assay: Cytotoxicity against human SK-MEL-5 cells assessed as cell growth at 10 uM after 48 hrs by SRB assay relative to control; details: SK-MEL-5, 48 h, read-out: Activity; procedure, shortened: as §1

Compound: CCCCCCCCCCCCCCCC(=O)O[C@@H]1[C@H](OC(=O)CCCCCCCCCCCCCCC)[C@@H](C(=O)N[C@@H](CCCCN)C(=O)OC)O[C@H]1n1cnc2c(=O)[nH]c(NC(=O)C(C)C)nc21.Cl
- growth at 10 µM (NCI-H322M): 89.6%
- growth at 10 µM (NCI-H23): 97.8%
- growth at 10 µM (NCI-H226): 102%
- growth at 10 µM (A549): 99.8%
- growth at 10 µM (K562): 82.9%
- growth at 10 µM (CAKI-1): 94%
- growth at 10 µM (786-0): 98.1%
- growth at 10 µM (OVCAR-8): 87%
- growth at 10 µM (SK-MEL-5): 101%
